Source: PubChem (Broad Institute)
Shown are actives, neighbours in structure and some others; about 1.6% of the full set was active somewhere.
S100A4 inh HTS: inhibitors of human S100A4 binding to myosin IIA peptide; hit rate 0.14% among 360,000; inhibition, % at 10.7 µM; S100A4/TAMRA-MyoIIA peptide fluorescence polarization; P26447; AID 652163;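 active means mean inhibition of at least 70% across replicates, with every replicate also reaching that level; inconclusive means mean inhibition reaches 70% but some replicates fall short; inactive means mean inhibition below 70%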
Target sequence (P26447 whole entry, looked up): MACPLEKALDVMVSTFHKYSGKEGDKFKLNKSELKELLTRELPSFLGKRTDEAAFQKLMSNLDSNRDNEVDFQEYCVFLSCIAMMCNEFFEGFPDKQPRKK
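Compound dosing: one dose per compound; test system: human S100A4 monomer with TAMRA-labelled myosin IIA peptide; probe or stimulus: TAMRA-labelled myosin IIA heavy-chain peptide probe, 5 nM; medium: HEPES buffer with Ca2+, pH 7.2; schedule: 5 min incubation before reading; benchmarks: neutral control DMSO, positive control TFP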
RAD54 branch: blocks human RAD54 Holliday junction branch migration; hit rate 0.14% among 360,000; inhibition, % at 10.4 µM; Q92698; FAM/BHQ fluorescence;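 active means mean normalized replicate activity at least 40 and at least half of replicates scoring 40 or more; inconclusive means only one of the two criteria met; inactive means mean below 40 and under half of replicates reaching 40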;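 further: 0% = median of neutral control wells and 100% = median of positive control wells; inhibitors cause a drop in the FAM fluorescence signal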
dFosB activator: enhances mouse delta FosB homodimer DNA binding; purified delta FosB, TAMRA-CDK5 oligo fluorescence polarization; percent of positive-control signal above neutral wells; P13346; activation, % at 25 µM; hit rate 0.99% among 340,000;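 active means mean activation above about 17%, with every replicate also reaching it, limit read from the data, passing the limit was not always enough; inconclusive means only one of the two conditions met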
Target sequence (P13346 whole entry, looked up): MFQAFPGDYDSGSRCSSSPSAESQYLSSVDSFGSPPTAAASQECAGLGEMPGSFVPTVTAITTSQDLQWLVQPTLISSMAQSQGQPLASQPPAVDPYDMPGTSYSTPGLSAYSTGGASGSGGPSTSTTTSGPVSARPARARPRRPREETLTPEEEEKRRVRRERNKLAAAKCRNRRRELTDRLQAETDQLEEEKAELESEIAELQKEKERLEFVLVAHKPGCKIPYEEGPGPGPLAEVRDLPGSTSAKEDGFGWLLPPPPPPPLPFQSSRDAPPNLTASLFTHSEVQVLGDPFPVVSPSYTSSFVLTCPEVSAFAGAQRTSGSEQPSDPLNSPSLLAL
PvdQ acylase: blocks Pseudomonas aeruginosa PvdQ acylase activity; purified PvdQ acylase, fluorescence plate reader; inhibition, % at 10 µM; hit rate 0.063% among 340,000; AID 488965; in the data active means inhibition above about 30%, passing the limit was not always enough; inconclusive means no clear call, values can overlap the other calls;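 further: 0% = vehicle neutral wells and 100% = reference inhibitor wells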
SR-BI HDL uptake: inhibitors of mouse SR-BI mediated HDL lipid uptake. inhibition, % at 12.5 µM. hit rate 0.96% among 320,000. ldlA[mSR-BI] CHO cells, DiI-HDL uptake fluorescence, 3 h. Q61009;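 active means mean replicate inhibition of at least 70% and a set share of replicates each scoring 70 or more; inconclusive means meets just one of the two criteria; inactive means fails both criteria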;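 further: 0% = median of neutral control wells and 100% = median of positive control wells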
SR-BI DiI-HDL act: enhances SR-BI lipid uptake from DiI-HDL; CHO ldlA[mSR-BI] cells, DiI-HDL uptake fluorescence, 3 h; 100 = double the neutral-control signal; activation, % at 12.5 µM; hit rate 0.096% among 320,000; AID 504775;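 active means mean replicate activation of at least 60% and every replicate at or above 60%; inconclusive means mean or all-replicate condition met, but not both; inactive means mean below 60% and not all replicates reaching 60%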;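 further: 0% = median plate neutral-control signal and 100% = twice that signal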
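System: CHO ldlA[mSR-BI] cells / Medium: HEPES-buffered (25 mM, pH 7.4) F12 plus 0.5% BSA / Probe or stimulus: labelled HDL, 10 µg/mL / Doses: single compound concentration, delivered by pin transfer / Schedule: 3 h, 37 °C / Measured by: DiI fluorescence, bottom read / Measure: cell-associated DiI fluorescence as measure of HDL uptake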
* = called active by the depositor; ? = inconclusive; . = not tested or not shown.

SMILES	S100A4 inh HTS	RAD54 branch	dFosB activator	PvdQ acylase	SR-BI HDL uptake	SR-BI DiI-HDL act
Cc1noc(C)c1S(=O)(=O)Nc1cccc2c1O[C@H](CN(C)S(=O)(=O)c1ccc(Cl)cc1)[C@H](C)CN([C@H](C)CO)C2=O	-22	0	.	.	.	.
Cc1cc(=O)[nH]c(N/N=C/c2c(C)nn(-c3ccccc3)c2C)n1	3	-1	1	7	-6	6
O=C(CSC1=NCCN1)Nc1cccc([N+](=O)[O-])c1	3	-2	0	-27	82*	-82
CN(C)CCc1cc2c(c3c1ccc1ccccc13)OCO2	5	95*	47*	12	-19	19
O=C(NCc1ccc(F)cc1)[C@@H]1[C@@H](CO)[C@@H]2Cn3c(cccc3=O)[C@@H]2N1CCC(F)(F)F	65	7	.	.	.	.
Cc1c(C(=O)N2CCCCC2)sc(NC(=O)C2CC2)c1C#N	-1	-6	-7	-11	-241	241*
COc1ccc(C(=O)N/N=C/c2sc3ccccc3c2O)cc1	.	.	5	3	120*	-120
O=C(Nc1ccc(N2CCCC2)cc1)c1ccc(Br)o1	.	-12	40*	-7	39	-39
Cc1cc(N/N=C/c2cccc(F)c2)nc(NCc2ccccc2)n1	1	.	33*	5	41	-41
Cc1nn(-c2ccccc2)c(C)c1/C=N/NC(=O)CSc1nc2ccccc2c(=O)n1-c1ccc(Br)cc1	.	7	-3	8	74*	-74
CCOc1ccccc1NC(=O)Nc1cccc(NC(C)=O)c1	-1	-16	-3	-10	.	.
COc1ccc(S(=O)(=O)N(C)C[C@@H]2OCCCC[C@H](C)Oc3ccc(NC(=O)NC4CCCCC4)cc3C(=O)N([C@@H](C)CO)C[C@H]2C)cc1	-2	4	.	.	.	.
Cc1nnc(SCCC(C)C)[nH]c1=O	.	9	-1	-5	-96	96*
CCCC(=O)Nc1ccc(C(=O)Nc2ccc([N+](=O)[O-])cc2OC)cc1	-4	.	-5	6	77*	-77
CCC(=O)N1CC2(C1)[C@H](c1ccc(-c3ccccc3OC)cc1)[C@H](CO)N2C(C)=O	-4	.	.	.	.	.
Cc1ccc(-c2cc(C(=O)N/N=C/c3ccccc3)n[nH]2)o1	8	6	10	-11	-6	6
Cc1ccc(S(=O)(=O)N(C)C[C@H]2OCCCC[C@H](C)Oc3ccc(NS(=O)(=O)c4ccc(Cl)cc4)cc3C(=O)N([C@@H](C)CO)C[C@@H]2C)cc1	-11	-8	.	.	.	.
Cc1ccc(S(=O)(=O)Nc2ccc3c(c2)C(=O)N([C@H](C)CO)C[C@@H](C)[C@@H](CN(C)S(=O)(=O)c2ccc(C)cc2)OCCCC[C@@H](C)O3)cc1	103*	3	.	.	.	.
CCN1CCN(C(=O)C2CCN(C(=O)Nc3ccccc3)CC2)CC1	2	1	-11	-2	-10	10
O=C(C1CCC1)N1CC2(C1)[C@H](c1ccccc1)[C@H](CO)N2CC1CCCC1	18	.	.	.	.	.
O=C(c1ccc(Br)o1)N1CCN(c2ccc3nnc(-c4ccccc4)n3n2)CC1	0	-1	-30	-3	-15	15
O=C(c1ccc(N2C(=O)CCC2=O)cc1)N1CCCSC1=Nc1ccccc1	84*	-9	.	.	.	.
COC(=O)C[C@H]1C[C@@H]2c3cc(NS(=O)(=O)c4ccccc4)ccc3O[C@@H]2[C@H](CO)O1	.	8	.	.	.	.
COc1ccccc1NC(=O)N1CCCCN2[C@H](CO)[C@@H](c3ccc(C#CC4CC4)cc3)[C@H]2C1	1	.	.	.	.	.
CCCC(=O)N1CC2(C1)CN(C(=O)C1CCCCC1)[C@H](CO)c1[nH]c3cc(OC)ccc3c12	7	.	.	.	.	.
COc1cc(OC)cc(-c2sc3ccc(OC)cc3c2C#CCO)c1	-6	-4	-20	-7	79*	-79
O=C(CSC1=NNC(c2ccccn2)S1)Nc1cccc(Cl)c1 (centres undefined)	4	-5	-9	-15	78*	-78
CC(C)CC(=O)NCC(C)NC(=O)CC(C)C (centres undefined)	.	2	-5	6	-73	73*
CC=Cc1ccc2n(c1=O)C[C@@H]1[C@@H](CO)[C@H](C(=O)NCCC)N(CCC(F)(F)F)[C@H]21 (mixture of isomers)	2	-10	.	.	.	.
